RGS4 inh: RGS4 inhibitors, primary screen, cell-based, HEK293 M3R inducible RGS4, calcium flux. Regulator of G-protein signaling 4 (Homo sapiens), P49798. Fluo-4 calcium flux; active compounds read high; triggered by carbachol at its EC20. B-score at 10 µM. 310,000 tested, 0.45% active;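 active = B-score, a plate-corrected calcium signal, over three deviations above library mean, with baseline fluorescence within five deviations of library mean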;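 note: RGS4 expression induced by doxycycline in cells with stable M3 receptor; B-score is computed from the integrated fluorescence ratio over baseline after carbachol; higher B-score means a larger calcium signal and so more RGS4 inhibition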
Target sequence (P49798 whole entry, looked up): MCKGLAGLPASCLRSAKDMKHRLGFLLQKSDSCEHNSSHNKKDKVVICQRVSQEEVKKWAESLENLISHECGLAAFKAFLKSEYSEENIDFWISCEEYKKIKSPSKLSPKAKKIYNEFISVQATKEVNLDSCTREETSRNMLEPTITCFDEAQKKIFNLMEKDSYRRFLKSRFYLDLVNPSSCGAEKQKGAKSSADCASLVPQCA
RGS4 act: RGS4 potentiators or activators, primary screen, cell-based, HEK293 M3R inducible RGS4, calcium flux; AID 463111, 2010; 310,000 tested, 0.92% active; B-score at 10 µM; carbachol calcium flux Fluo4; active compounds read low;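 active = B-score of the integrated calcium signal more than 4 SD below the library mean, with starting fluorescence not abnormally high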;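 note: negative B-score means reduced calcium response which marks RGS4 activation or potentiation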
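Detection: kinetic calcium fluorescence imaging with Fluo4-AM dye, 2 µM / Material: HEK293 cells with stable M3R and inducible RGS4 / Schedule: recording 10 s baseline at 1 Hz, 100 s post-agonist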
MrgX1 antag: antagonists of human MrgX1 receptor, primary screen, HEK293 cells, Fluo-4 calcium flux; 310,000 tested, 1.3% active; BAM8-22 antagonism; active compounds read low; B-score at 10 µM; Mas-related G-protein coupled receptor member X1 (Homo sapiens), Q96LB2;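 active = calcium-response B-score plate-corrected more than 3 library SD below zero, starting fluorescence within 5 deviations, no agonist response on first addition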;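 note: peak minus trough fluorescence over baseline after final BAM8-22 challenge near maximal dose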
Target sequence (Q96LB2 whole entry, looked up): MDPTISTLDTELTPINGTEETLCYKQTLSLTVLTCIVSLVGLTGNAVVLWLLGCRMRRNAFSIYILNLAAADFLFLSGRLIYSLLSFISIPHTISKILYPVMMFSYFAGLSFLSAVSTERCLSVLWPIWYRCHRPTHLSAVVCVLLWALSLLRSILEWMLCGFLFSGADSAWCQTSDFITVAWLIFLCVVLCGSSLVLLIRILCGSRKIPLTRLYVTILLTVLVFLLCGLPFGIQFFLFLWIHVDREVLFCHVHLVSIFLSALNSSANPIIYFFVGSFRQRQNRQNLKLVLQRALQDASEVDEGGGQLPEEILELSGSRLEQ
MrgX1 ag: agonists of human MrgX1 receptor, primary screen, HEK293 cells, Fluo-4 calcium flux; Mas-related G-protein coupled receptor member X1 (Homo sapiens), Q96LB2; Fluo-4 calcium fluorescence, agonist mode; active compounds read high; B-score at 10 µM; 310,000 tested, 0.44% active;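 active = calcium response B-score plate-corrected fluorescence ratio at least 3 library SD, with starting fluorescence B-score inside 5 SD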
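Assay system: MrgX1-expressing HEK293 cells / Amount: fifteen thousand cells per well / Doses: test compound in the initial addition of three / Timing: cells plated overnight, dye loaded 0.5 h 37 °C, 0.5 h room temperature / Technique: kinetic calcium dye fluorescence, Fluo-4 NW / Control set: positive and negative controls per plate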
MrgX1 PAM: positive allosteric modulators of MrgX1, primary screen, HEK293 cells, Fluo-4 calcium flux; B-score at 10 µM; Mas-related G-protein coupled receptor member X1 (Homo sapiens), Q96LB2; FDSS; active compounds read high; 310,000 tested, 0.63% active;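 active = plate-corrected calcium response at least 3 library SD above typical, normal starting fluorescence, not activating the receptor alone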;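 note: compound read alongside a low EC10 to EC30 dose of BAM8-22 agonist; peak minus trough fluorescence over baseline measured at the second addition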
* hit, by the source's call; i = inactive; . = not tested or not shown. Hits are enriched below; roughly 3.5% of the tested compounds scored in any of these assays.

SMILES	RGS4 inh	RGS4 act	MrgX1 antag	MrgX1 ag	MrgX1 PAM
O=C(O)C/C(=C\c1ccc2c(c1)OCO2)c1nc2ccccc2s1	i	i	i	i	i
Cc1nc(SCC(=O)NCc2ccco2)c2c(C)c(C)sc2n1	i	i	i	i	i
O=[N+]([O-])c1ccc(Oc2ccc(S(=O)(=O)N3CCOCC3)cn2)cc1	i	i	-7.96*	i	i
CCCN1C(=O)/C(=C/c2ccc(N3CCCC3)c(C)c2)NC1=S	i	i	i	46.9*	i
CCOC(=O)/C(C#N)=C/c1cccc([N+](=O)[O-])c1	i	i	i	i	i
O=C(NCc1csc2ccccc12)Nc1cc(Cl)cc(Cl)c1	i	i	-4.57*	i	i
N#Cc1c(C(F)(F)F)cc(-c2ccco2)nc1SCc1ccncc1	i	i	-5.1*	i	i
CCOC(=O)c1c(C)[nH]c(C(=O)/C(C#N)=C/c2ccc(OCC)cc2)c1C	i	-7.58*	i	i	i
CC1(C)CC(=O)C(C(c2ccc(Br)cc2)C2C(=O)CC(C)(C)CC2=O)C(=O)C1	i	i	i	41*	i
CC1CN(S(=O)(=O)c2ccc(C(=O)Nc3nnc(-c4ccc5c(c4)CCCC5)o3)cc2)CC(C)O1 (configuration not stated)	i	-7.27*	i	i	i
OC(C#CCN1CCCCCC1)(c1ccccc1)c1cccnc1 (configuration not stated)	i	i	i	i	i
O=C(NCCc1ccc(F)cc1)C(=O)NCC1CCCN1S(=O)(=O)c1cccs1 (configuration not stated)	i	-7.18*	i	i	i
N#CC1=C(N)SC(N)=C(C#N)C1c1cccc(Oc2ccccc2)c1	i	i	-6.5*	i	i
Cc1sc2ncnc(N3CCC(C(=O)NNC(=O)COc4ccccc4Cl)CC3)c2c1C	i	-8.04*	-6.97*	i	i
C/C=C/C=C/C(=O)OC(C)C(=O)Nc1cc([N+](=O)[O-])ccc1OC (configuration not stated)	i	i	i	i	7.55*
CN(/N=C/c1ccncc1)C1=NS(=O)(=O)c2ccccc21	i	i	i	i	i
Cc1noc(C)c1COC(=O)c1cccc(S(=O)(=O)N2CCOCC2)c1	i	i	i	i	i
O=C(O)C1C2C=CC(C2)C1C(=O)NCc1ccoc1 (configuration not stated)	i	i	i	i	i
Cc1cccn2c(=O)c3cc(C#N)c(=NC(=O)c4ccccc4)n(Cc4ccco4)c3nc12	i	i	-4.87*	i	i
Cc1cc2nc(SCCOC(=O)Nc3ccccc3)nc(C)c2cc1C	i	i	i	i	i
CCCCn1nnnc1SCC(=O)NNC(=O)C1CCCCC1	i	i	-5.13*	i	i
CS(=O)(=O)c1ccc2c(c1)sc1nc(=O)c(/C=C3/C=CC(=O)C(O)=C3)c(N)n12	i	i	i	i	27.7*
O=c1c2ccccc2nc(/C=C/c2c[nH]c3ccccc23)n1CCO	i	-7.43*	i	i	i
CCC(C(=O)O/N=C(\N)c1cccc(C)c1)c1ccccc1 (configuration not stated)	i	-9.49*	i	i	i
O=[N+]([O-])c1cccnc1Oc1ccc(F)cc1	i	i	i	i	i
SMILES	RGS4 inh	RGS4 act	MrgX1 antag	MrgX1 ag	MrgX1 PAM
O=C(CN1CCN(C(=O)c2ccco2)CC1)N1CCc2[nH]c3ccccc3c2C1	i	i	-5.94*	i	i
CN1CCN(c2ncnc3scc(-c4ccccc4Cl)c23)CC1	i	i	i	i	i
CCCn1c2ccccc2c2nnc(SCCN3CCOCC3)nc21	i	i	i	i	i
O=C(O)c1c2c(nc3ccccc13)/C(=C/c1cccc([N+](=O)[O-])c1)CCC2	i	i	i	i	18*
CC(C)(C)c1ccc(NC(=O)COC(=O)c2ccc([N+](=O)[O-])s2)cc1	.	.	i	i	i
Cc1cc(C)c(C(=O)C(C)OC(=O)C2=COCCO2)cc1C (configuration not stated)	i	i	i	i	7.6*
COc1ccc(S(=O)(=O)N(C)C2CCS(=O)(=O)C2)cc1OC (configuration not stated)	i	i	i	i	i
CCN(CC)S(=O)(=O)c1ccc(Cl)c(NC(=O)COC(=O)c2cccn2C)c1	i	i	i	i	i
C=CCn1c(-c2c(C)nc3cc(C)ccn23)n[nH]c1=S	i	i	-5.89*	i	i
O=C(Cn1c(=O)c2c(ncn2Cc2ccccc2)n(Cc2ccccc2)c1=O)N1CCCC1	i	i	i	i	i
Nc1nc(NCC2CCCO2)nc(Nc2ccc(Cl)cc2)c1[N+](=O)[O-] (configuration not stated)	i	i	i	i	6.83*
O=C(CNc1ccc(Cl)cc1)c1ccc(Br)cc1	i	i	i	i	i
O=C(Nc1ccc(C(O)(C(F)(F)F)C(F)(F)F)cc1)c1ccc(Cl)c([N+](=O)[O-])c1	i	-8.83*	i	i	i
CC12CCC(=O)N1C(C(=O)Nc1nc(-c3ccccc3)cs1)CS2 (configuration not stated)	i	i	i	i	i
CCCn1c(SCC(=O)N2N=C3/C(=C/c4ccc(OC)cc4)CCCC3C2c2ccc(OC)cc2)n[nH]c1=O (configuration not stated)	i	i	-5.14*	i	i
CC(C)Oc1ccc(Cn2c(=O)oc3ccccc32)cc1	i	i	i	i	i
O=C(Nc1ccccc1-c1ccccc1)NC1CC2CCCC(C1)N2CCc1ccccc1 (configuration not stated)	i	-7.1*	i	i	i
COc1ccc(C2C(C#N)=C(C)NC3=C2C(=O)c2ccccc23)cc1 (configuration not stated)	i	-7.39*	i	i	i
O=C(Oc1ccc(=O)n(-c2ccccc2)n1)c1ccc(Cl)cc1	i	i	i	i	i
